Tb hexokinase: T. brucei hexokinase 1 inhibition. actives 0.11% (n = 220,000). inhibition, % at 10 µM. recombinant TbHK1, G6PDH-coupled NADH A340;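 active = inhibition of 50% or more in the single-dose primary screen; inactive = inhibition below 50%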
HSP90 refold inh: HSP90 refolding inhibition in rabbit reticulocyte lysate. luciferase refolding luminescence, 3 h. inhibition, % at 5.6 µM. actives 0.91% (n = 290,000);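 active = inhibition above the screen-wide mean plus 3 SD, computed separately per campaign, cut at about 16% in these data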;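 also: 0% = DMSO wells and 100% = 60 µM geldanamycin wells; inhibitors lower the luminescence because luciferase stays unfolded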
Hsp70 act: transcriptional activators of Hsp70; HeLa Hsp70 promoter luciferase reporter, luminescence; scaled: vehicle 0, proteasome-inhibitor control 100%; activation, % at 10 µM; actives 0.04% (n = 200,000);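 active = activation above the mean across all tested compounds plus 3 SD, cutoff set per campaign, cut at about 5.5% in these data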;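 also: 100% = MG132 at 30 µM as the positive control and 0% = DMSO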
HSF1 inh: HSF1 inhibition; NIH3T3-HGL HSE-luciferase, MG132-induced, luminescence 8 h; stronger effect = lower value; activity change, negative = inhibition, % at 7.5 µM (by protocol); actives 0.77% (n = 300,000); AID 2098;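 active = more than half of replicate wells show activity change below -50%, luminescence cut by over half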;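 also: luciferase reports HSF-1 transcriptional activity via heat shock element; 0% = median of DMSO wells and -100% = zero luminescence signal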
HSF-1 act: increases HSF-1 driven luciferase reporter signal; activation, % at 9 µM; actives 1.7% (n = 300,000); NIH3T3-HGL HSF-1 luciferase reporter, MG132, 8 h; 100% = twice DMSO control signal;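 active = mean replicate activation of at least 50% with a set share of replicates each reaching 50%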;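 also: 0% = median of the neutral control wells and 100% = twice that signal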
HKDC1 inhibitor: inhibitors of human hexokinase HKDC1; Q2TB90; recombinant HKDC1, G6PDH/diaphorase resazurin coupled fluorescence; inhibition, % at 20 µM; actives 0.16% (n = 340,000);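 active = inhibition above about 35% when tested at 20 µM, limit read from the data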;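 also: plate controls were DMSO wells with enzyme for no effect and DMSO wells lacking enzyme for full effect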
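Incubation: 90 min at room temperature in dark / Material: recombinant HKDC1 (HK5) hexokinase enzyme, produced in-house / Quantity: enzyme 5 µg/mL final / Compound: one dose of 20 µM, 1% DMSO / Reagent: glucose and ATP substrates / Buffer or medium: Tris pH 8.0 buffer with MgCl2, Tween-20, BSA, BME / Technique: resorufin fluorescence at 613 nm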
* hit, by the source's call; u = inconclusive; x = no result shown. A selection: hits, their analogues and other compounds. The true share with any hit is near 3.1%.

SMILES	Tb hexokinase	HSP90 refold inh	Hsp70 act	HSF1 inh	HSF-1 act	HKDC1 inhibitor
O=C(NC(=S)NC1C2CC3CC(C2)CC1C3)c1ccccc1 (centres undefined)	x	3	x	-58*	-66	6
Cc1cccc(NC(=S)N=Nc2c(O)[nH]c3ccccc23)c1	15	0	0	55	90*	-11
COc1ccccc1CN(C)C(=O)CN1CCN(S(=O)(=O)c2ccc3c(c2)OCCCO3)CC1	x	x	x	x	x	-3
Cc1ccc(NC(=O)C2CCN(S(=O)(=O)c3ccc4c(c3)NC(=O)C(C)S4)CC2)cc1Cl (centres undefined)	x	2	x	2	8	6
O=C1NCC(Nc2ccccc2Cl)C(=O)N1 (centres undefined)	x	x	x	x	x	-8
O=C(/C=C/c1ccc(Br)o1)OCc1nc2ccsc2c(=O)[nH]1	x	x	x	0	10	58*
COc1ccc2cc3c(N)nn(C(=O)c4ccc(F)cc4)c3nc2c1	-15	-4	x	-23	-34	0
Cc1cc(N(C)C)c(C#N)c(NCc2ccccc2)n1	0	-2	0	50	93*	4
Cc1ccc(N(CC(=O)NCc2ccccn2)S(=O)(=O)c2ccccc2)cc1C	x	3	x	-1	17	-2
CC(C)(C)C(=O)N1CCN(c2ccc(NC(=O)c3ccc([N+](=O)[O-])o3)cc2)CC1	x	5	x	1	-5	-2
CCOc1ccc(C(=O)N/N=C/c2ccccc2[N+](=O)[O-])cc1	-8	6	0	15	35	-6
N#CC1=C(N)N(c2ccc(Oc3ccccc3)cc2)C(=O)C1	1	1	0	-89*	-91	5
Cc1ccc(-c2nnc(-c3cccc(Br)c3)o2)cc1	1	3	0	30	64*	0
c1ccc(CCNc2ccc3c(c2)Cc2ccccc2-3)nc1	x	x	x	x	x	-5
C(=C\c1nnc(-c2cccs2)o1)/c1ccccc1	-37	9	0	40	u	0
CN1N=C2c3ccccc3CCC2C1c1ccc(C(F)(F)F)cc1 (centres undefined)	-14	2	x	-58*	-60	3
Cc1ccc2[nH]cc(CCNC(=O)c3ccco3)c2c1	x	-5	x	-68*	-76	-5
CCc1cccc(OCC(=O)Nc2ccc(S(=O)(=O)Nc3onc(C)c3C)cc2)c1	-15	-3	0	-79*	-82	-2
O=C(O)CCNS(=O)(=O)c1ccccc1Br	1	-6	0	4	19	-10
c1ccc(-c2nc3ccccc3o2)nc1	28	-2	0	13	23	-4
COC(=O)c1ccc(CNC(=O)C(NC(=O)c2ccco2)C(C)C)cc1 (centres undefined)	x	-6	x	-58*	-66	-2
CCOC(=O)c1c(S(=O)(=O)NCC(=O)Nc2cccc(C)c2)c(C)n(C)c1C	x	3	x	4	23	5
CCCCn1c(N)c(N(CC(C)C)C(=O)c2ccc(N3C(=O)CCC3=O)cc2)c(=O)[nH]c1=O	x	x	x	0	-2	-3
O=C(NCc1ccc2c(c1)CCO2)Nc1ccccc1	-8	0	x	1	34	-5
CCCCn1c(=O)[nH]c(=O)c2c1nc(CN1C(=O)c3ccccc3S1(=O)=O)n2CCC	-3	1	0	7	19	-1
SMILES	Tb hexokinase	HSP90 refold inh	Hsp70 act	HSF1 inh	HSF-1 act	HKDC1 inhibitor
Cc1cccc(NC(=S)NCC23C=CC(O2)C2C(=O)N(c4ccc(Cl)cc4)C(=O)C23)c1 (centres undefined)	37	-3	0	68	98*	-4
CCc1nc(N2CCN(C(=O)CCl)CC2)c2c3c(sc2n1)CC(C)CC3 (centres undefined)	x	3	x	18	32	30
C/C(CC(=O)Nc1ccc(Cl)cc1C(F)(F)F)=N\NC(=O)c1cccs1	-1	1	x	29	65*	-7
Nc1nc2ccccc2n1/N=C/c1cccnc1	-22	7	0	0	1	-5
Cc1ccccc1NCCC(=O)Nc1ccc(Cl)cc1	x	-9	x	-1	6	-5
O=C(Nc1nc(-c2nc3ccccc3s2)cs1)C1CC1	-5	-7	0	34	67*	5
Cc1ccc(C(=O)NCCCN2CCOCC2)c(C)c1	x	1	x	-7	-9	-9
Cc1nc(CN2CCN(Cc3nc(C(c4ccccc4)c4ccccc4)no3)CC2)cs1	-17	-2	0	29	69*	-5
Cc1cc(SCc2cccc([N+](=O)[O-])c2)nc(=O)[nH]1	x	0	x	-1	1	-2
O=[N+]([O-])c1ccc2nc(-c3ccccc3)n(OCc3ccc(Cl)cc3)c2c1	-4	-4	0	17	59*	9
CCC(C)(C)c1ccc(OC(=O)c2cccnc2Cl)cc1	x	4	x	24	59*	-1
Nc1cccc(/C=C/C(=O)O)c1	-18	5	x	-58*	-70	3
CCN(c1ccc(C(=O)CN2C(=O)NC3(CCOc4ccccc43)C2=O)cc1)S(C)(=O)=O (centres undefined)	x	x	x	x	x	0
COc1ccccc1C(=O)NCCCNC(=O)c1ccccn1	x	3	x	31	79*	-4
Cc1cc(NC(=O)COc2coc(CN3CCN(c4ccccc4F)CC3)cc2=O)no1	x	x	x	-75*	-80	1
COc1cccc(N/C=C/c2onc(C)c2[N+](=O)[O-])c1	5	0	0	32	66*	-2
O=C(O)c1cccc(NS(=O)(=O)c2cc(S(=O)(=O)c3ccc(Cl)cc3)ccc2Cl)c1	x	2	x	1	13	-4
O=[N+]([O-])c1ccc(C(=S)N2CCCC2)cc1	-5	2	0	-2	-12	-3
O=C(Nc1ccc2c(c1)CCC2)c1ccc(Br)o1	-3	5	0	21	39	-2
CNc1c(NC(=O)c2ccc3c(c2)OCO3)c(=O)oc2ccccc12	x	-3	x	-4	8	1
CCOc1cc(Br)cc(/C=N/NC(=O)c2cccnc2)c1O	x	-7	x	-3	-5	-32
CCOC(=O)c1c(NC(=O)CN2CCCc3ccccc32)sc(C(C)=O)c1C	-11	0	0	9	50*	-7
Cc1cc(OCc2cc(C(=O)N(Cc3nccn3C)C(C)C)no2)cc(C)c1Cl	x	-3	x	-9	-10	0
Nc1cccc(C#Cc2ccc3c(=O)c4ccccc4oc3c2)c1	x	x	x	x	x	-6
